Data set [1] relates to PARG-dependent PAR hydrolysis. The data set can be described thus: PAR at DNA damage sites after laser microirradiation. Particulars: 10 μM GLTN; Supplemental Fig. 7C. Type of data set: cell-based.
The subject of data set [2] is recruitment of NBS1 R28A mutant to DNA damage sites. The data set can be described thus: Laser microirradiation, relocation of NBS1 R28A-GFP in MEFs. The following applies: wild-type MEFs. The format is cell-based, mouse. The essentials:
(§1)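 U2OS cells or MEFs (wild-type or knockout) on glass-bottomed dishes expressed GFP-fused proteins or mutants. Microirradiation used an equal laser pulse energy and exposure time for every cell, with live imaging. Where used, 100 nM olaparib, 10 μM GLTN or 10 μM wortmannin was added 1 h before irradiation. GFP intensity at the laser line was quantified; normalized curves from 50 cells over three experiments were averaged, ± SD.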

Data set [3] concerns early DNA damage repair in U2OS cells. The data set can be described thus: Neutral comet assay. The format is cell-based. The following applies: 4 Gy IR, olaparib treatment.
The subject of data set [4] is in vivo interaction between PAR and PNKP, APTX, Ligase4, XRCC1, NBS1. The data set can be described thus: Co-IP of PAR with FHA/BRCT domain-containing proteins after IR. The format is cell-based. Particulars: olaparib pretreatment. The essentials: (§2)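 U2OS cells were given 137Cs IR (10 Gy or indicated doses) and lysed at indicated times. Where used, 100 nM olaparib was added 1 h […]. Lysis on ice in NETN-100 (20 mM Tris-HCl pH 8.0, 100 mM NaCl, 1 mM EDTA, 0.5% NP-40). Soluble fractions were immunoprecipitated and western blotted with the indicated antibodies (e.g., anti-PAR, pATM, pCHK2, pSQpTQ). Triplicates.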

The next data set deals with early activation of ATM. The data set can be described thus: Western blot of pATM. Type of data set: cell-based. The following applies: after IR, cells pretreated with olaparib. The essentials: as §2
Data set [5] deals with recruitment of PNKP to DNA damage sites. The data set can be described thus: Laser microirradiation, relocation of PNKP. The format is cell-based. Put shortly:
as §1

The test system of data set [6] is recruitment of DNA Ligase4 to DNA damage sites. The data set can be described thus: Laser microirradiation, relocation of Ligase4. The format is cell-based. The following applies: olaparib treatment; Supplemental Fig. 10B. The essentials: as §1
The next data set has as its system G2/M checkpoint. The data set can be described thus: G2/M checkpoints assay, phospho-histone H3 flow cytometry. Type of data set: cell-based. Particulars: olaparib treatment. The essentials:
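Stable cells expressing siRNA-resistant Flag-tagged wild-type NBS1 were pretreated with or without olaparib, then given 0 or 2 Gy IR with 1 h recovery. Cells fixed in 70% ethanol and stained with rabbit anti-phospho-histone H3 (Ser10) plus FITC anti-rabbit secondary. RNase A treatment and propidium iodide staining followed. pH3-positive fraction measured by flow cytometry.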
On the technique in general: In flow cytometry, cells or beads pass a laser one at a time.

For data set [7], the system named is early phosphorylation of 53BP1. The data set can be described thus: IP/Western blot of 53BP1 phosphorylation after IR. Type of data set: cell-based. The following applies: cells pretreated with olaparib, then irradiated. The essentials:
as §2

Data set [8] relates to recruitment of NBS1 to DNA damage sites. The data set can be described thus: Laser microirradiation, relocation of NBS1-GFP in MEFs. The format is cell-based, mouse. The following applies: 100 nM olaparib 1 h before laser microirradiation. The essentials: as §1
Data set [9] deals with wild-type or H2AX−/− MEFs. The data set can be described thus: Colony formation assay after IR. Type of data set: cell-based, mouse. The following applies: 100 nM olaparib, low dose of IR. The essentials: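 500 wild-type or H2AX−/− MEFs seeded per well, then given graded 137Cs IR doses with or without 100 nM olaparib present in the medium throughout culture. After 7 d, cells fixed and crystal violet-stained; colonies of >50 cells counted. Triplicates, mean ± SD, Student's t-test.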

Data set [10] has as its system recruitment of XRCC1 to DNA damage sites. The data set can be described thus: Laser microirradiation, relocation of XRCC1. Type of data set: cell-based. The following applies: olaparib treatment; Supplemental Fig. 10C. Put shortly:
as §1

In data set [11] the test system is recruitment of NBS1 to DNA damage sites. The data set can be described thus: Laser microirradiation, relocation of NBS1-GFP in U2OS cells. Type of data set: cell-based. Particulars: 10 μM wortmannin 1 h before laser microirradiation. The essentials:
as §1

The next data set concerns the target FHA domain of CHK2 (Homo sapiens, UniProt O96017). The data set can be described thus: Interaction with CHK2 FHA domain. Type of data set: binding. Particulars: Supplemental Fig. 3. The essentials: (§3)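 Recombinant domains expressed in E. coli, or by baculovirus for NBS1 FHA+BRCT (C-terminal GST), and purified. ITC at 16°C: protein at 20∼60 μM final in 10 mM Na2HPO4 (pH 7.5), 100 mM NaCl. Syringe ligand (PAR, ADP-ribose or iso-ADP-ribose) at 150∼750 μM final in the same buffer, with PAR counted as ADP-ribose units. 0.4 μL preinjection, then 19 × 2 μL injections at 120 sec, 1000 rpm. Isotherms integrated and fitted.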

A further data set concerns the target T1, BRCT domain of MDC1 (Homo sapiens, UniProt Q14676).
T1 sequence (Q14676 1891-2089 limits assumed): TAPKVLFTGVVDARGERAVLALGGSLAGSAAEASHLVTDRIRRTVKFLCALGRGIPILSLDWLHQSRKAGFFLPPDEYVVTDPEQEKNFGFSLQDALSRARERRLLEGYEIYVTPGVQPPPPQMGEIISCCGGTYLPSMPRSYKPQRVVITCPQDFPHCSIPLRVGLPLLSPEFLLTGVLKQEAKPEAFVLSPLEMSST
The data set can be described thus: Affinity of MDC1 BRCT domain with PAR. The format is binding. Put shortly:
as §3

The target in another data set is T2, FHA domain of RNF8 (Homo sapiens, UniProt O76064).
T2 sequence (O76064 38-92 limits assumed): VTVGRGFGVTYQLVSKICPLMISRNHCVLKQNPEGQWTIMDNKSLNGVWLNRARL
The data set can be described thus: Interaction with RNF8 FHA domain. The format is binding. The following applies: Supplemental Fig. 3. The essentials:
as §3

The target in another data set is BRCT domain of BRCA1 (Homo sapiens, UniProt P38398). The data set can be described thus: Affinity of BRCA1 BRCT domain with PAR. The format is binding. The essentials:
as §3

For data set [12], the target named is XRCC1 (amino acids 379–400) peptide (Homo sapiens, UniProt P18887). The data set can be described thus: Dot blot, pull-down or ITC with XRCC1 peptide. Type of data set: binding. The following applies: pull-down, or ITC assay, data not shown.
Sequence of XRCC1 (amino acids 379–400) peptide (P18887 379-400 limits assumed): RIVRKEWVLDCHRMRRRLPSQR

Sequence of FHA domain of CHK2 (O96017 113-175 limits assumed): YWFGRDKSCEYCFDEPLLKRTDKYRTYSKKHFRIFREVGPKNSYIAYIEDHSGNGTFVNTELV
Sequence of BRCT domain of BRCA1 (P38398 1646-1859 limits assumed): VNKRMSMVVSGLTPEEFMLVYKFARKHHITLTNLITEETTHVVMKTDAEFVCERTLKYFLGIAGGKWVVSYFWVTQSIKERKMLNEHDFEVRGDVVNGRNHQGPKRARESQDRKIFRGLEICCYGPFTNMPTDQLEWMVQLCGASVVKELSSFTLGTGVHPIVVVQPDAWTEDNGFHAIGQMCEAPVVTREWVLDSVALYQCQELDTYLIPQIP

For `O=C(OC[C@H]1O[C@@H](OC(=O)c2cc(O)c(O)c(OC(=O)c3cc(O)c(O)c(O)c3)c2)[C@H](OC(=O)c2cc(O)c(O)c(OC(=O)c3cc(O)c(O)c(O)c3)c2)[C@@H](OC(=O)c2cc(O)c(O)c(OC(=O)c3cc(O)c(O)c(O)c3)c2)[C@@H]1OC(=O)c1cc(O)c(O)c(OC(=O)c2cc(O)c(O)c(O)c2)c1)c1cc(O)c(O)c(OC(=O)c2cc(O)c(O)c(O)c2)c1` [GLTN, gallotannin], the “half-life of PAR at DNA damage sites” value in [1] is reported as “significantly prolonged”. In addition, the “retention of NBS1 R28A mutant at DNA damage sites” value in data set [2] (GLTN treatment) is given as “stabilized NBS1 at DNA damage sites”.
Take `O=C(c1cc(Cc2n[nH]c(=O)c3ccccc23)ccc1F)N1CCN(C(=O)C2CC2)CC1` [olaparib]: the “DNA damage repair (comet assay tail moment)” value in data set [3] was “significantly impaired”. Besides, the “in vivo interaction of FHA/BRCT domain-containing proteins with PAR” value in data set [4] is listed as “no longer interacted with PAR in vivo”. Moreover, in the data set with early activation of ATM, the “early activation of ATM” value is given as “impaired”. Also, the “early recruitment of PNKP to DNA damage sites” value in data set [5] (olaparib treatment, Supplemental Fig. 9A) is “impaired the early recruitment”. For the same compound, the “early recruitment of DNA Ligase4 to DNA damage sites” value in [6] is recorded as “impaired the early recruitment”. Also, in the data set with G2/M checkpoint, the “arrest at the G2/M boundary after IR” value is reported as “could not be fully arrested at the G2/M boundary”. The “early phosphorylation of 53BP1” value in data set [7] is “clearly suppressed”. Also, the “recruitment of NBS1 to DNA damage sites” value was “abolished both the fast recruitment and slow accumulation of NBS1” in data set [8] (H2AX−/− cells); “abolished the early recruitment of NBS1” in data set [8] (wild-type MEFs). Also, the “relocation of NBS1 to DNA damage sites” value in data set [8] (MDC1−/− cells) is recorded as “abolished the relocation of NBS1”. The results for the “sensitivity to IR-induced DNA damage (colony formation)” value in data set [9] (H2AX−/− MEFs) and in data set [9] (wild-type MEFs) were “hypersensitive” and “could still be resistant”, respectively. Moreover, the “fast recruitment of XRCC1 to DNA damage sites” value in data set [10] is recorded as “abolished fast recruitment”. Also, in data set [2] (olaparib treatment), the “recruitment of NBS1 R28A mutant to DNA damage sites” value is reported as “abolished the recruitment of NBS1”.
For the compound `COC[C@H]1OC(=O)c2coc3c2[C@@]1(C)C1=C(C3=O)[C@@H]2CCC(=O)[C@@]2(C)C[C@H]1OC(C)=O` [wortmannin], in data set [5] (wortmannin treatment, Supplemental Fig. 9D), the “retention of PNKP at DNA damage sites” value is “significantly impaired”. The “recruitment of NBS1 to DNA damage sites” value in data set [11] is “could still be recruited”.
Regarding poly(ADP-ribose) [PAR], the “interaction with the FHA domain” value at FHA domain of CHK2 and at FHA domain of RNF8 was “failed to interact” in each case. Besides, the “affinity with PAR” value on BRCT domain of MDC1 and on BRCT domain of BRCA1 was “do not have the affinity” in each case. Moreover, in data set [12], the “binding between the peptide and PAR” value was “did not detect any binding”.

Values taken from article PMC3759693 (Genes & Development, 2013).
